Source: PubChem BioAssay (Broad Institute)
Rows were chosen to be rich in hits. Some 2.9% of all compounds tested hit in one or more screens of this group.
Vif imaging = HIV Vif self-association inhibitors, primary screen, imaging, HEK293T, single point; HEK293T cells, Vif self-association by quenched fluorescence, 24 h; inhibition, % at 7.49 µM; 0.35% of 340,000 active; AID 602346, 2012; in the data active = inhibition above about 50%, passing the limit was not always enough; inconclusive = no clear call, values can overlap the other calls; inactive = below about 31%
PGC1a acetyl inh = inhibitors of PGC1a acetylation signal, primary screen, cell-based, U2OS, AlphaScreen, inhibitor mode; AlphaScreen anti-acetyl-lysine; with virally co-expressed GCN5 acetyltransferase; inhibition, % at 15.6 µM; 0.17% of 350,000 active; AID 651687, 2012;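 active = every replicate shows inhibition of at least 40%; inconclusive = mean inhibition at least 40% but some replicate below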
rRNA inh HTS = reduced GFP signal of wild-type E. coli, primary screen, bacterial rRNA inhibitor project, GFP/RFP fluorescence, OD600, single point; E. coli WT GFP vs humanized-ribosome RFP mutants, 24 h; stronger effect = lower value; DMSO median 0, no signal -100; GFP signal change (wild-type ribosome), % (concentration not given with the values); 1.6% of 350,000 active; AID 720706, 2013;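 active = significant combined selectivity score with lowered wild-type GFP, culture density cut under 30%, mutant RFP and density less affected; inactive = any of these conditions unmet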
Cneo AK release = Cryptococcus neoformans cell lysis inducers, primary screen, AK release luminescence, single concentration | C. neoformans lysis, adenylate kinase release luminescence, 4 h; normalised: neutral wells 0, clomiphene wells 100 | lysis activity, % at 15 µM | 0.2% of 360,000 active | AID 651654, 2012;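 active = mean lysis activity across replicates of at least 80%, whatever share of replicates individually reach that level; inactive = mean lysis activity below 80%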
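Material: C. neoformans cells; Schedule: 4 h static compound exposure, 37 °C, read 1 h post-reagent; Measured by: adenylate kinase release luminescence; Read-out: signal increase indicating cell lysis; Controls: Clomiphene as positive lysis control.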
PglD DTNB = C. jejuni PglD acetyltransferase inhibitors, primary screen, biochemical, DTNB colorimetric, single point; inhibition, % at 12.5 µM; AID 602405, 2012; UDP-N-acetylbacillosamine N-acetyltransferase PglD (Campylobacter jejuni); purified PglD enzyme, DTNB colorimetric CoA detection; 0.098% of 360,000 active; in the data active = inhibition above about 16%, passing the limit was not always enough; inconclusive = no clear call, values can overlap the other calls
FGF22 binding = binders of human FGF22 protein, primary screen, FGF22 synaptogenesis inhibitor project, biophysical, thermal shift, single point | 1.5% of 340,000 active | AID 651658, 2012 | activity (Tm shift, normalised), % at 9.99 µM | recombinant FGF22 thermal shift, SYPRO orange fluorescence; percent of sucrose octasulfate shift, DMSO zero | Fibroblast growth factor 22 (Homo sapiens), Q9HCT0;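 active = mean Tm shift, scaled 0 neutral to 100 positive control, at about 1.3% or above, every replicate too, limit read from the data; inconclusive = no clear call, values can overlap the other calls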
Target sequence (Q9HCT0 whole entry, looked up): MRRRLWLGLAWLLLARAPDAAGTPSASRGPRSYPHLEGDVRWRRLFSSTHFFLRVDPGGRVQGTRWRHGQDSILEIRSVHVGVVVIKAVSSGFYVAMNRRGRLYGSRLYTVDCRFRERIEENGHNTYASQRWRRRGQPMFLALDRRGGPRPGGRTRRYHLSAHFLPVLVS
AID977621 = growth inhibition of wild-type GFP E. coli, dose response, H69 mutant RFP, cherry-pick; shares compounds with rRNA inh HTS; E. coli wild-type GFP strain growth, fluorescence, 24 h; activity change, negative = inhibition at 50 µM; 1,900 tested, under 10 active;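 active = Wild-type ribosome reporter drop at least double the humanized mutant ribosome reporter drop, growth loss under a set limit; inconclusive = no clear call, values can overlap the other calls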;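 also: wild-type GFP and H69 mutant RFP strains grown together 50/50 in each well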
AID977628 = E. coli growth inhibition, wild-type GFP versus h24 humanized RFP strain, dose response, h24 mutant RFP vs wild-type GFP, cherry-pick; 1,900 tested, under 10 active; shares compounds with rRNA inh HTS; activity change, negative = inhibition at 50 µM; E. coli WT GFP strain growth, fluorescence, 24 h;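 active = compound lowering the normal-ribosome reporter at least twice as much as the humanized-ribosome reporter, growth loss under a set limit; inconclusive = no clear call, values can overlap the other calls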;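 also: wild-type GFP and h24 humanized RFP strains co-cultured 1 to 1 per well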
Each line names hits and unclear results; the compound was inactive in the other large screens (follow-up assays come after a bar, where shown).

CCOc1ccc(OCc2ccc(C(=O)N3CCCC3)o2)cc1	rRNA inh HTS -16.8 | AID977621 inactive | AID977628 inactive
C[C@H](CO)N1C[C@H](C)[C@H](CN(C)C(=O)[C@H](Cc2ccccc2)N(C)C)OCc2ccccc2-c2c(n(C)c3ccccc23)C1=O	none (no result: Vif imaging)
O=C(C[C@@H]1C[C@H]2c3cc(NC(=O)NC4CCCC4)ccc3O[C@H]2[C@H](CO)O1)NCc1ccc(Oc2ccccc2)cc1	none (no result: Vif imaging)
O=C(O)CC(CC(=O)Nc1ccc2ccccc2n1)c1ccccc1 (stereo not given)	rRNA inh HTS -20 (no result: PGC1a acetyl inh, Cneo AK release, PglD DTNB) | AID977621 inactive | AID977628 inactive
Cc1ccc(-c2csc(Nc3ccccn3)n2)cc1	none
C[C@@H]1CCCCO[C@@H](CN(C)Cc2ccc3c(c2)OCO3)[C@H](C)CN([C@H](C)CO)C(=O)c2cc(NC(=O)c3ccccc3)ccc2O1	none (no result: Vif imaging)
O=C(Nc1c(S(=O)(=O)c2ccc(Cl)cc2)csc1Br)c1ccccc1Cl	rRNA inh HTS -26 | AID977621 inactive | AID977628 inconclusive
CO[C@H]1CN(C)C(=O)c2ccc(NC(=O)C3CCCC3)cc2OC[C@H](C)N(CCC(F)(F)F)C[C@@H]1C	none (no result: Vif imaging, Cneo AK release, PglD DTNB)
COc1ccc(NC(=O)Nc2cccc3c2O[C@H](CN(C)S(=O)(=O)c2ccc(Cl)cc2)[C@H](C)CN([C@H](C)CO)C3=O)cc1	none (no result: Vif imaging) | AID977621 inactive | AID977628 inconclusive
C[C@@H]1CN([C@H](C)CO)C(=O)c2cc(C#Cc3ccccc3)cnc2O[C@@H]1CN(C)C(=O)CN(C)C	none (no result: Vif imaging)
O=C(Cc1ccccc1Cl)Nc1nc2ccccc2[nH]1	rRNA inh HTS -20 | AID977621 inactive | AID977628 inconclusive
CC(=O)N(CCC1(c2ccc(C)cc2)CCOC(C(C)C)C1)Cc1ccco1 (stereo not given)	rRNA inh HTS -20.1 | AID977621 inactive
COc1cc2c(cc1OC)CN(CC(=O)Nc1ccccc1SC)CC2	rRNA inh HTS -20.5, FGF22 binding 43.1 (no result: PGC1a acetyl inh, Cneo AK release, PglD DTNB) | AID977621 inactive | AID977628 inactive
CCCOC(=O)c1ccc(NC(=O)c2nc3nc(C)cc(C)n3n2)cc1	rRNA inh HTS -23.4 | AID977621 inactive | AID977628 inactive
